Activity calls are given as the source filed them. The rule behind the calls is not given here.
Tests used:
SK-BR-3 [1] = assay: Induction of apoptosis in human SK-BR-3 cells assessed as early apoptotic cells at 10 uM incubated for 36 hrs by Annexin V/PI staining based flow cytometry (reference value: 2.73 %); type: functional
MCF7 [2] = assay: Induction of apoptosis in human MCF7 cells assessed as late apoptotic cells at 5 uM incubated for 36 hrs by Annexin V/PI staining based flow cytometry (reference value: 6.02 %); type: functional
MCF7 [3] = assay: Antiproliferative activity against human MCF7 cells assessed as inhibition of cell viability measured after 48 hrs by MTT assay; type: functional, cell-based; details: MCF7, 48 h
Outline: (§1)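 MTT cell viability read-out; IC50 obtained by non-linear regression of concentration–response data; values are mean ± SD of three independent experiments.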

MCF7 [4] = assay: Effect on HSP70 level in human MCF7 cells at 10 uM incubated for 36 hrs by DAPI staining based immunofluorescence analysis; type: functional, cell-based
Outline: (§2)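 Cells treated 36 h with DMSO vehicle control, then fixed with 4% paraformaldehyde 15 min, permeabilized with 0.2% Triton X-100 5 min, blocked with 3% BSA 15 min; primary antibody then fluorescent secondary antibody, each 1 h at room temperature; HSP70 green, HSF-1 red, nuclei DAPI; imaged by fluorescence microscopy.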

SK-BR-3 [5] = assay: Induction of apoptosis in human SK-BR-3 cells assessed as necrotic cells at 5 uM incubated for 36 hrs by Annexin V/PI staining based flow cytometry (reference value: 1.89 %); type: functional
SK-BR-3 [6] = assay: Induction of apoptosis in human SK-BR-3 cells assessed as viable cells at 20 uM incubated for 36 hrs by Annexin V/PI staining based flow cytometry (reference value: 90.4 %); type: functional; details: read-out: Activity
SK-BR-3 [7] = assay: Induction of apoptosis in human SK-BR-3 cells assessed as necrotic cells at 20 uM incubated for 36 hrs by Annexin V/PI staining based flow cytometry (reference value: 1.89 %); type: functional
[8] = Metabolic stability in simulated gastric fluid; type: ADME; details: simulated gi fluid
SK-BR-3 [9] = assay: Effect on HSF-1 level in human SK-BR-3 cells assessed as nuclear accumulation at 10 uM incubated for 36 hrs by DAPI staining based immunofluorescence analysis; type: functional, cell-based; outline: as §2
[10] = Metabolic stability in simulated intestinal fluid at 37 degreeC at 1 mg/ml measured upto 1 hr by HPLC analysis; type: ADME; details: simulated gi fluid
Outline: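 Compound at 1 mg mL−1 was incubated in simulated intestinal fluid at 37 °C for up to 1 h. Remaining percentage was measured by HPLC on a C18 column (5 µm, 4.6 × 250 mm), eluting with 95% MeOH/5% H2O.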

SK-BR-3 [11] = assay: Induction of apoptosis in human SK-BR-3 cells assessed as viable cells at 10 uM incubated for 36 hrs by Annexin V/PI staining based flow cytometry (reference value: 90.4 %); type: functional; details: read-out: Activity
Heat shock protein HSP90 [12] = target: T1, Heat shock protein HSP90 (Homo sapiens, UniProt P07900+P08238); assay: Competitive binding affinity to N-terminal HSP90 (unknown origin) at 0.03 to 16 uM incubated for 3 hrs in presence of FITC-GA by fluorescence polarization assay; type: protein assay; details: dose 0.03-16 µM
Outline: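 Competition against FITC-geldanamycin (5 nM) for HSP90α (10 nM) in reaction buffer with 1% BSA, DMSO <1%; compounds at 0.03–16.0 μM final; 3 h at room temperature; fluorescence polarization read at ex 485/em 530 nm; activity% = (FPdrug − FPbackground)/(FPenzyme − FPbackground) × 100, curve-fitted.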

SK-BR-3 [13] = assay: Antiproliferative activity against human SK-BR-3 cells assessed as inhibition of cell viability measured after 48 hrs by MTT assay; type: functional, cell-based; details: SK-BR-3, 48 h; outline: as §1
MCF7 [14] = assay: Induction of apoptosis in human MCF7 cells assessed as early apoptotic cells at 10 uM incubated for 36 hrs by Annexin V/PI staining based flow cytometry (reference value: 1.13 %); type: functional
SK-BR-3 [15] = assay: Induction of cell cycle arrest in human SK-BR-3 cells assessed as accumulation of cells at G1 phase at 5 to 10 uM incubated for 36 hrs by PI staining based flow cytometry; type: functional; details: dose 5-10 µM
Outline: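 Following 36 h treatment (0, 5, 10 μM), trypsinized cells fixed overnight in 70% ethanol, treated with RNase (0.2 mg/mL) and PI (0.1 mg/mL) for 20 min, then analysed by flow cytometry for cell-cycle distribution; n = 3 versus control.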

HEK-293T = assay: Cytotoxicity against HEK293T cells assessed as cell growth inhibition measured after 48 hrs by MTT assay; type: functional, cell-based; details: Homo sapiens; outline: as §1
MDA-MB-231 = assay: Antiproliferative activity against human MDA-MB-231 cells assessed as inhibition of cell viability measured after 48 hrs by MTT assay; type: functional, cell-based; details: MDA-MB-231, 48 h; outline: as §1
Heat shock protein HSP90 [16] = target: T1, Heat shock protein HSP90; assay: Inhibition of HSP90 in human SK-BR-3 cells assessed as decrease in HER2 level at 5 to 20 uM incubated for 48 hrs by Western blot analysis; type: cell-based; details: dose 5-20 µM
Outline: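 MCF-7 or SKBr3 cells were exposed for 48 h, then trypsinised, PBS-washed and lysed in RIPA buffer with phosphatase and protease inhibitors. Cleared lysate (14 000 rpm, 4 °C, 15 min) was BCA-quantified, and 20 µg protein was run on SDS-PAGE and blotted. Blots were blocked in 5% milk, incubated with primary antibodies (1:1000) overnight at 4 °C, then HRP secondary, and developed by ECL. GAPDH (1:10000) was the loading control.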

Heat shock protein HSP90 [17] = target: T1, Heat shock protein HSP90; assay: Inhibition of HSP90 (unknown origin) at C-terminal by AlphaScreen assay; type: protein assay
Outline: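 Modified AlphaScreen system measuring disruption of Cyp40 binding to recombinant HSP90 C-terminal domain; IC50 from two independent experiments.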

MCF7 [18] = assay: Induction of apoptosis in human MCF7 cells assessed as late apoptotic cells at 10 uM incubated for 36 hrs by Annexin V/PI staining based flow cytometry (reference value: 6.02 %); type: functional
MCF7 [19] = assay: Induction of apoptosis in human MCF7 cells assessed as viable cells at 20 uM incubated for 36 hrs by Annexin V/PI staining based flow cytometry (reference value: 90.5 %); type: functional; details: read-out: Activity
SK-BR-3 [20] = assay: Induction of apoptosis in human SK-BR-3 cells assessed as viable cells at 5 uM incubated for 36 hrs by Annexin V/PI staining based flow cytometry (reference value: 90.4 %); type: functional; details: read-out: Activity
MCF7 [21] = assay: Induction of apoptosis in human MCF7 cells assessed as necrotic cells at 10 uM incubated for 36 hrs by Annexin V/PI staining based flow cytometry (reference value: 2.30 %); type: functional
SK-BR-3 [22] = assay: Effect on HSP70 level in human SK-BR-3 cells at 5 to 20 uM incubated for 48 hrs by Western blot analysis; type: functional, cell-based; details: dose 5-20 µM
Outline: (§3)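 Cells exposed 48 h (DMSO vehicle control); trypsinized, lysed in RIPA with phosphatase/protease inhibitors; 20 μg protein on SDS-PAGE, blotted, blocked 5% milk 1 h; primary antibodies 1:1000 overnight at 4 °C, GAPDH 1:10000 as loading control; HRP secondary 1:1000–1:5000; ECL detection.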

MDA-MB-468 = assay: Antiproliferative activity against human MDA-MB-468 cells assessed as inhibition of cell viability measured after 48 hrs by MTT assay; type: functional, cell-based; details: MDA-MB-468, 48 h; outline: as §1
MCF7 [23] = assay: Induction of apoptosis in human MCF7 cells assessed as increase in cleaved pro-caspase-8 level at 10 to 20 uM incubated for 48 hrs by Western blot analysis; type: functional, cell-based; details: dose 10-20 µM; outline: as §3

IC50 (MCF7 [3]): 7.85 µM | Stability [8]: Unstable | Stability [10]: Stable | Activity (Heat shock protein HSP90 [12]): inactive | IC50 (SK-BR-3 [13]): 12.1 µM | IC50 (MDA-MB-231): 11.7 µM | inhibition (Heat shock protein HSP90 [16]): Active | IC50 (Heat shock protein HSP90 [17]): 53.94 µM | IC50 (MDA-MB-468): 8.16 µM
SMILES: CN1CCN(/C=C/C(=O)/C=C/c2cccc(O[Si](C)(C)C(C)(C)C)c2)CC1
Activity (SK-BR-3 [1]): 3.01% | Activity (MCF7 [2]): 9.96% | Activity (MCF7 [4]): inactive | Activity (SK-BR-3 [5]): 1.81% | viability at 20 µM (SK-BR-3 [6]): 18.5% | Activity (SK-BR-3 [7]): 3.13% | Activity (SK-BR-3 [9]): inactive | viability at 10 µM (SK-BR-3 [11]): 86.9% | Activity (MCF7 [14]): 2.6% | Activity (SK-BR-3 [15]): Active | IC50 (HEK-293T): 32.6 µM | Activity (MCF7 [18]): 21.7% | viability at 20 µM (MCF7 [19]): 51.7% | viability at 5 µM (SK-BR-3 [20]): 89.6% | Activity (MCF7 [21]): 10.1% | Activity (SK-BR-3 [22]): inactive | Activity (MCF7 [23]): Active

From ChEMBL document CHEMBL5356984 (RSC Med Chem, 2023)
